pIC50, pKi: −log10 of the molar value.
Species on record: Rattus norvegicus
Experiment: Inhibition of [3H]gabapentin binding to voltage gated calcium channel alpha2delta from rat cerebral cortex at 10 uM by scintillation counting
Format: tissue-based
How it was run: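 Single test concentration, in duplicate. Membranes were incubated 60 min at 22 °C with 10 nM [3H]gabapentin in 10 mM Hepes/Tris pH 7.4. Nonspecific binding was defined with excess unlabelled gabapentin, and filters were counted by scintillation. Compound came from DMSO stock with a final 100-fold dilution in the well. Result given as % inhibition of control specific binding.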

**Q.** For `CC(C)C[C@H](CN)CC(=O)N[C@H]1C(O)O[C@H](CO)[C@H](O)[C@@H]1O` (some centres undefined), which inhibition is on record?
**A.** Its inhibition is 9%.

**Q.** Which inhibition does the source give for `CC(C)C[C@H](CN)CC(=O)N[C@@H]1O[C@H](CO)[C@@H](O)[C@H](O)[C@H]1O` here?
**A.** The inhibition was 17%.

**Q.** Which inhibition does the source give for `CC(C)C[C@H](CN)CC(=O)N[C@@H]1C(O)O[C@H](CO)[C@@H](O)[C@@H]1O` (some centres undefined) here?
**A.** The inhibition was 14%.

**Q.** Which inhibition does the source give for `CC(C)C[C@H](CN)CC(=O)NCCc1c[nH]c2ccc(O)cc12` here?
**A.** The inhibition was 51%.

**Q.** With `CC(C)C[C@H](CN)CC(=O)N[C@H]1C(O)O[C@H](CO)[C@@H](O)[C@@H]1O` (some centres undefined) as the compound, how does the inhibition read?
**A.** The inhibition was 18%.

**Q.** With `CC(C)C[C@H](CN)CC(=O)O` as the compound, how does the inhibition read?
**A.** Its inhibition is 92%.

**Q.** Which inhibition does the source give for `CC(C)C[C@H](CN)CC(=O)NCCc1c[nH]c2ccccc12` here?
**A.** Its inhibition is 18%.

Target: not listed separately
Experiment: Displacement of [3H]gabapentin binding to voltage gated calcium channel alpha2delta from rat cerebral cortex by scintillation counting
Format: tissue-based
How it was run: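 Membranes were incubated 60 min at 22 °C with 10 nM [3H]gabapentin ± test compound in 10 mM Hepes/Tris pH 7.4. Nonspecific binding was taken with excess unlabelled gabapentin. Filter-bound radioactivity was counted by scintillation. Compounds were diluted from DMSO stocks, 100-fold into the well. Duplicates. IC50 came from a competition curve of specific binding; gabapentin was the reference in each run.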

**Q.** With `CC(C)C[C@H](CN)CC(=O)NCCc1c[nH]c2ccc(O)cc12` as the compound, how does the pIC50 read?
**A.** Its pIC50 is 4.89.

**Q.** And the pKi?
**A.** The pKi was 4.96.
